{
  "source": "ChEMBL document CHEMBL3612036",
  "about": "“Design, Synthesis, and Cardioprotective Effects of N-Mercapto-Based Hydrogen Sulfide Donors” (J Med Chem, 2015)",
  "key": {"H9c2 [1]": {"system": "H9c2", "assay": "Cytoprotective activity against H2O2-induced cell damage in rat H9c2 cells at 160 uM pre-incubated for 1 hr before H2O2 challenge for 5 hrs in presence of 480 uM cysteine by LDH release assay", "type": "functional, cell-based", "summary_of_the_method": "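H9c2 cells at about 70% confluence were preconditioned 1 h with donor plus cysteine (480 μM), then treated with H2O2 (400 μM) for 5 h. Extracellular LDH was measured in supernatant; intracellular LDH in lysate made with 2% Triton X-100 in DMEM. Kit reaction ran 10 min at room temperature, read at 490/600 nm. % release = extracellular/(extracellular+intracellular). Run 4 times.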"}, "Mus musculus [2]": {"system": "Mus musculus", "assay": "Effect on area-at-risk per left ventricle in C57BL6/J mouse model of myocardial ischemia/reperfusion at 50 and 100 ug/kg dosed through direct intracardiac injection at time of reperfusion by TTC staining method", "type": "organism-based, Heart left ventricle", "details": "in vivo, 0.1 mg/kg", "summary_of_the_method": "(§1)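 Male C57BL/6J mice, 10–12 weeks old, anesthetised with pentobarbital (50 mg/kg) plus ketamine (60 mg/kg). Left coronary artery occluded with PE-10 tubing for 45 min. Single intracardiac injection at reperfusion; vehicle 0.5% v/v THF in sterile saline. Reperfusion lasted 24 h, then area-at-risk and infarct measured by Evans blue/TTC staining. n = 6–17 per group.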"}, "H9c2 [3]": {"system": "H9c2", "assay": "Cytoprotective activity against H2O2-induced cell damage in rat H9c2 cells assessed as reduction in mitochondrial membrane potential loss at 160 uM pre-incubated for 1 hr before H2O2 challenge for 5 hrs in presence of 480 uM cysteine by Rh123 dye based fluorescent microscopy", "type": "functional", "summary_of_the_method": "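H9c2 cells were grown in high-glucose DMEM with 10% FBS at 37 °C, 5% CO2. They were pretreated 1 h with donor plus cysteine (480 μM), then given H2O2 (400 μM) for 5 h. Rh123 (10 mg/L) was added for 15 min at 37 °C. Fluorescence microscopy gave mean Rh123 intensity from four random fields.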"}, "H9c2 [4]": {"system": "H9c2", "assay": "Cytotoxicity against rat H9c2 cells assessed as reduction in cell viability at 160 uM in presence of 480 uM cysteine incubated for 1 hr by CCK8 assay", "type": "cell-based", "details": "h9c2, 1 h", "summary_of_the_method": "(§2)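 H9c2 cells (high-glucose DMEM, 10% FBS, 37 °C, 5% CO2) were exposed 1 h to donor over 20–160 μM, either alone or with 480 μM cysteine, then washed twice with PBS. Viability was measured by CCK-8 (1:10 dilution, 3 h at 37 °C, absorbance 450 nm). The mean OD of 4 wells was expressed as % of control, in triplicate.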"}, "Mus musculus [5]": {"system": "Mus musculus", "assay": "Cardioprotective activity in C57BL6/J mouse model of myocardial ischemia/reperfusion assessed as reduction in infarct size per area-at-risk dosed through direct intracardiac injection at time of reperfusion by TTC staining method", "type": "functional, organism-based", "details": "Myocardium", "summary_of_the_method": "as §1"}, "Mus musculus [6]": {"system": "Mus musculus", "assay": "Cardioprotective activity in C57BL6/J mouse model of myocardial ischemia/reperfusion assessed as reduction in infarct size per area-at-risk at 100 ug/kg dosed through direct intracardiac injection at time of reperfusion by TTC staining method", "type": "functional", "details": "Myocardium", "summary_of_the_method": "as §1"}, "[7]": {"assay": "[…] peak time for H2S release in pH 7.4 PBS buffer containing 10% THF incubated for 2 hrs at room temperature in presence of cysteine by methylene blue based UV-Vis spectrometry", "type": "physicochemical", "details": "pH 7.4, 2 h", "summary_of_the_method": "(§3)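 Donor (30 mM THF stock; 0.1 mM final) was added to PBS (pH 7.4, 50 mM)/THF 9:1 containing the stated thiol, at room temperature for 2 h. 1.0 mL aliquots were taken periodically into methylene blue cocktail (zinc acetate, N,N-dimethyl-p-phenylenediamine in HCl, FeCl3 in HCl) and reacted 15 min. Absorbance was read at 670 nm and H2S quantified against a Na2S calibration curve; peak concentration and peak time were recorded.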"}, "[8]": {"assay": "[…] peak time for H2S release in pH 7.4 PBS buffer containing 10% THF incubated for 2 hrs at room temperature in presence of 1 mM GSH by methylene blue based UV-Vis spectrometry", "type": "physicochemical", "details": "pH 7.4, 2 h", "summary_of_the_method": "as §3"}, "[9]": {"assay": "GSH-induced H2S release assessed as peak H2S level in pH 7.4 PBS buffer containing 10% THF incubated for 2 hrs at room temperature in presence of cysteine by methylene blue based UV-Vis spectrometry", "type": "physicochemical", "details": "pH 7.4, 2 h", "summary_of_the_method": "as §3"}, "Mus musculus [10]": {"system": "Mus musculus", "assay": "Cardioprotective activity in C57BL6/J mouse model of myocardial ischemia/reperfusion assessed as reduction in infarct size per area-at-risk at 50 ug/kg dosed through direct intracardiac injection at time of reperfusion by TTC staining method", "type": "functional", "details": "Myocardium", "summary_of_the_method": "as §1"}, "H9c2 [11]": {"system": "H9c2", "assay": "Cytotoxicity against rat H9c2 cells assessed as reduction in cell viability at >80 uM incubated for 1 hr by CCK8 assay", "type": "cell-based", "details": "h9c2, 1 h", "summary_of_the_method": "as §2"}, "Mus musculus [12]": {"system": "Mus musculus", "assay": "Cardioprotective activity in C57BL6/J mouse model of myocardial ischemia/reperfusion assessed as reduction in circulating cardiac troponin-1 level at 100 ug/kg dosed through direct intracardiac injection at time of reperfusion", "type": "functional, organism-based", "details": "Heart", "summary_of_the_method": "(§4)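 Male C57BL/6J mice, 10–12 weeks old, were anesthetized with pentobarbital (50 mg/kg) plus ketamine (60 mg/kg). The left coronary artery was occluded for 45 min. At reperfusion, donor was injected intracardiac: dissolved in THF, diluted in sterile saline to 0.05 or 0.1 mg/mL, final 0.5% v/v THF. Vehicle was 0.5% THF in saline. Tail-vein blood was drawn at 4 h reperfusion for troponin I.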"}, "[13]": {"assay": "GSH-induced H2S release assessed as peak H2S level in pH 7.4 PBS buffer containing 10% THF incubated for 2 hrs at room temperature in presence of 1 mM GSH by methylene blue based UV-Vis spectrometry", "type": "physicochemical", "details": "pH 7.4, 2 h", "summary_of_the_method": "as §3"}, "H9c2 [14]": {"system": "H9c2", "assay": "Cytotoxicity against rat H9c2 cells assessed as reduction in cell viability at <40 uM incubated for 1 hr by CCK8 assay", "type": "cell-based", "details": "h9c2, 1 h", "summary_of_the_method": "as §2"}, "Mus musculus [15]": {"system": "Mus musculus", "assay": "Cardioprotective activity in C57BL6/J mouse model of myocardial ischemia/reperfusion assessed as reduction in circulating cardiac troponin-1 level at 50 ug/kg dosed through direct intracardiac injection at time of reperfusion", "type": "functional, organism-based", "details": "Heart", "summary_of_the_method": "as §4"}},
  "note": "Calls of active or inactive are those of the source. The calls are words filed in the database; no cut-off is given here.",
  "data": [
    {"compound": "O=C(NSC(=O)c1ccc(F)cc1)c1ccccc1", "values": [
      {"measurement": "Activity", "setting": "H9c2 [1]", "result": "Active"},
      {"measurement": "Activity", "setting": "Mus musculus [2]", "result": "Non-toxic"},
      {"measurement": "Activity", "setting": "H9c2 [3]", "result": "Active"},
      {"measurement": "Activity", "setting": "H9c2 [4]", "result": "Non-toxic"},
      {"measurement": "inhibition", "setting": "Mus musculus [5]", "result": "Dose-dependent effect"},
      {"measurement": "inhibition in vivo at 0.1 mg/kg", "setting": "Mus musculus [6]", "result": 50, "unit": "%"},
      {"measurement": "Time", "setting": "[7]", "result": 50, "unit": "min"},
      {"measurement": "Time", "setting": "[8]", "result": 55, "unit": "min"},
      {"measurement": "Activity", "setting": "[9]", "result": 39.5, "unit": "µM"},
      {"measurement": "inhibition in vivo at 0.05 mg/kg", "setting": "Mus musculus [10]", "result": 50, "unit": "%"},
      {"measurement": "Activity", "setting": "H9c2 [11]", "result": "Toxic"},
      {"measurement": "inhibition", "setting": "Mus musculus [12]", "result": "Active"},
      {"measurement": "Activity", "setting": "[13]", "result": 40.6, "unit": "µM"},
      {"measurement": "Activity", "setting": "H9c2 [14]", "result": "Non-toxic"},
      {"measurement": "inhibition", "setting": "Mus musculus [15]", "result": "Active"}
    ]}
  ]
}
